Measured values as given in PMC6247064 (Cancer Science, 2018).

Test system: Japanese patients with advanced solid tumors
Assay: Phase 1 study: safety, tolerability, DLT and treatment-emergent adverse events
Format: in vivo, human
Outline: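 Open-label single-arm dose levels of 80 or 105 mg/m2 IV were given on day 1 of 14-day cycles, with at most 6 patients per level. Adverse events were graded by CTCAE v4.03. DLTs were related events in cycle 1 meeting predefined hematologic or nonhematologic criteria. Tolerability required a cycle 1 DLT rate <33%. Primary G-CSF prophylaxis was barred during DLT evaluation; G-CSF was allowed for treatment-emergent neutropenia and as secondary prophylaxis.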

COc1cccc(OCCCN)c1-c1cc(Nc2cnc(C#N)cn2)n[nH]1 [Prexasertib]
TEAE related to study treatment: Lung infection (105 mg/m^2 N = 6, Grade 3 + 4): 0 n (%) | TEAE related to study treatment: Lymphocytopenia (105 mg/m^2 N = 6, Grade 3 + 4): 0 n (%) | TEAE related to study treatment: Nausea (105 mg/m^2 N = 6, Grade 3 + 4): 0 n (%) | TEAE related to study treatment: Neutropenia (105 mg/m^2 N = 6, Grade 3 + 4): 6 (100) n (%) | TEAE related to study treatment: Pyrexia (105 mg/m^2 N = 6, Grade 3 + 4): 0 n (%) | TEAE related to study treatment: Rash (105 mg/m^2 N = 6, Grade 3 + 4): 0 n (%) | TEAE related to study treatment: Rash maculopapular (105 mg/m^2 N = 6, Grade 3 + 4): 0 n (%) | TEAE related to study treatment: SVE (supraventricular extrasystoles) (105 mg/m^2 N = 6, Grade 3 + 4): 0 n (%) | TEAE related to study treatment: Stomatitis (105 mg/m^2 N = 6, Grade 3 + 4): 0 n (%) | TEAE related to study treatment: Thrombocytopenia (105 mg/m^2 N = 6, Grade 3 + 4): 1 (16.7) n (%) | TEAE related to study treatment: Anemia (105 mg/m^2 N = 6, Grade 4): 0 n (%) | TEAE related to study treatment: Any (105 mg/m^2 N = 6, Grade 4): 3 (50.0) n (%) | TEAE related to study treatment: Atrial fibrillation (105 mg/m^2 N = 6, Grade 4): 0 n (%) | TEAE related to study treatment: Constipation (105 mg/m^2 N = 6, Grade 4): 0 n (%) | TEAE related to study treatment: ECG QT prolonged (105 mg/m^2 N = 6, Grade 4): 0 n (%) | TEAE related to study treatment: Fatigue (105 mg/m^2 N = 6, Grade 4): 0 n (%) | TEAE related to study treatment: Febrile neutropenia (105 mg/m^2 N = 6, Grade 4): 0 n (%) | TEAE related to study treatment: Headache (105 mg/m^2 N = 6, Grade 4): 0 n (%) | TEAE related to study treatment: Hypocalcemia (105 mg/m^2 N = 6, Grade 4): 0 n (%) | TEAE related to study treatment: Leukopenia (105 mg/m^2 N = 6, Grade 4): 1 (16.7) n (%) | TEAE related to study treatment: Lung infection (105 mg/m^2 N = 6, Grade 4): 0 n (%) | TEAE related to study treatment: Lymphocytopenia (105 mg/m^2 N = 6, Grade 4): 0 n (%) | TEAE related to study treatment: Nausea (105 mg/m^2 N = 6, Grade 4): 0 n (%) | TEAE related to study treatment: Neutropenia (105 mg/m^2 N = 6, Grade 4): 3 (50.0) n (%) | TEAE related to study treatment: Pyrexia (105 mg/m^2 N = 6, Grade 4): 0 n (%) | TEAE related to study treatment: Rash (105 mg/m^2 N = 6, Grade 4): 0 n (%) | TEAE related to study treatment: Rash maculopapular (105 mg/m^2 N = 6, Grade 4): 0 n (%) | TEAE related to study treatment: SVE (supraventricular extrasystoles) (105 mg/m^2 N = 6, Grade 4): 0 n (%) | TEAE related to study treatment: Stomatitis (105 mg/m^2 N = 6, Grade 4): 0 n (%) | TEAE related to study treatment: Thrombocytopenia (105 mg/m^2 N = 6, Grade 4): 0 n (%) | Patients with at least 1 AE that led to a dose adjustment (105 mg/m^2 group): 3 patients | Patients with at least 1 AE that led to a dose delay (105 mg/m^2 group): 3 patients | Patients with at least 1 AE that led to dose reduction (105 mg/m^2 group (105 to 80 mg/m^2)): 1 patient | TEAE related to study treatment: Anemia (Total N = 12, Any grade): 3 (25.0) n (%) | TEAE related to study treatment: Any (Total N = 12, Any grade): 12 (100) n (%) | TEAE related to study treatment: Atrial fibrillation (Total N = 12, Any grade): 1 (8.3) n (%) | TEAE related to study treatment: Constipation (Total N = 12, Any grade): 3 (25.0) n (%) | TEAE related to study treatment: ECG QT prolonged (Total N = 12, Any grade): 2 (16.7) n (%) | TEAE related to study treatment: Fatigue (Total N = 12, Any grade): 2 (16.7) n (%) | TEAE related to study treatment: Febrile neutropenia (Total N = 12, Any grade): 2 (16.7) n (%) | TEAE related to study treatment: Headache (Total N = 12, Any grade): 1 (8.3) n (%) | TEAE related to study treatment: Hypocalcemia (Total N = 12, Any grade): 1 (8.3) n (%) | TEAE related to study treatment: Leukopenia (Total N = 12, Any grade): 12 (100) n (%) | TEAE related to study treatment: Lung infection (Total N = 12, Any grade): 1 (8.3) n (%) | TEAE related to study treatment: Lymphocytopenia (Total N = 12, Any grade): 2 (16.7) n (%) | TEAE related to study treatment: Nausea (Total N = 12, Any grade): 2 (16.7) n (%) | TEAE related to study treatment: Neutropenia (Total N = 12, Any grade): 11 (91.7) n (%) | TEAE related to study treatment: Pyrexia (Total N = 12, Any grade): 2 (16.7) n (%) | TEAE related to study treatment: Rash (Total N = 12, Any grade): 1 (8.3) n (%) | TEAE related to study treatment: Rash maculopapular (Total N = 12, Any grade): 2 (16.7) n (%) | TEAE related to study treatment: SVE (supraventricular extrasystoles) (Total N = 12, Any grade): 1 (8.3) n (%) | TEAE related to study treatment: Stomatitis (Total N = 12, Any grade): 1 (8.3) n (%) | TEAE related to study treatment: Thrombocytopenia (Total N = 12, Any grade): 8 (66.7) n (%) | TEAE related to study treatment: Anemia (Total N = 12, Grade 3): 1 (8.3) n (%) | TEAE related to study treatment: Any (Total N = 12, Grade 3): 5 (41.7) n (%) | TEAE related to study treatment: Atrial fibrillation (Total N = 12, Grade 3): 0 n (%) | TEAE related to study treatment: Constipation (Total N = 12, Grade 3): 0 n (%) | TEAE related to study treatment: ECG QT prolonged (Total N = 12, Grade 3): 0 n (%) | TEAE related to study treatment: Fatigue (Total N = 12, Grade 3): 0 n (%) | TEAE related to study treatment: Febrile neutropenia (Total N = 12, Grade 3): 1 (8.3) n (%) | TEAE related to study treatment: Headache (Total N = 12, Grade 3): 0 n (%) | TEAE related to study treatment: Hypocalcemia (Total N = 12, Grade 3): 0 n (%) | TEAE related to study treatment: Leukopenia (Total N = 12, Grade 3): 5 (41.7) n (%) | TEAE related to study treatment: Lung infection (Total N = 12, Grade 3): 0 n (%) | TEAE related to study treatment: Lymphocytopenia (Total N = 12, Grade 3): 1 (8.3) n (%) | TEAE related to study treatment: Nausea (Total N = 12, Grade 3): 0 n (%) | TEAE related to study treatment: Neutropenia (Total N = 12, Grade 3): 4 (33.3) n (%) | TEAE related to study treatment: Pyrexia (Total N = 12, Grade 3): 0 n (%) | TEAE related to study treatment: Rash (Total N = 12, Grade 3): 0 n (%) | TEAE related to study treatment: Rash maculopapular (Total N = 12, Grade 3): 0 n (%) | TEAE related to study treatment: SVE (supraventricular extrasystoles) (Total N = 12, Grade 3): 0 n (%) | TEAE related to study treatment: Stomatitis (Total N = 12, Grade 3): 0 n (%) | TEAE related to study treatment: Thrombocytopenia (Total N = 12, Grade 3): 3 (25.0) n (%) | TEAE related to study treatment: Anemia (Total N = 12, Grade 3 + 4): 2 (16.7) n (%) | TEAE related to study treatment: Any (Total N = 12, Grade 3 + 4): 12 (100) n (%) | TEAE related to study treatment: Atrial fibrillation (Total N = 12, Grade 3 + 4): 0 n (%) | TEAE related to study treatment: Constipation (Total N = 12, Grade 3 + 4): 0 n (%) | TEAE related to study treatment: ECG QT prolonged (Total N = 12, Grade 3 + 4): 0 n (%) | TEAE related to study treatment: Fatigue (Total N = 12, Grade 3 + 4): 0 n (%) | TEAE related to study treatment: Febrile neutropenia (Total N = 12, Grade 3 + 4): 2 (16.7) n (%) | TEAE related to study treatment: Headache (Total N = 12, Grade 3 + 4): 0 n (%) | TEAE related to study treatment: Hypocalcemia (Total N = 12, Grade 3 + 4): 0 n (%) | TEAE related to study treatment: Leukopenia (Total N = 12, Grade 3 + 4): 9 (75.0) n (%) | TEAE related to study treatment: Lung infection (Total N = 12, Grade 3 + 4): 0 n (%) | TEAE related to study treatment: Lymphocytopenia (Total N = 12, Grade 3 + 4): 1 (8.3) n (%) | TEAE related to study treatment: Nausea (Total N = 12, Grade 3 + 4): 0 n (%) | TEAE related to study treatment: Neutropenia (Total N = 12, Grade 3 + 4): 10 (83.3) n (%) | TEAE related to study treatment: Pyrexia (Total N = 12, Grade 3 + 4): 0 n (%) | TEAE related to study treatment: Rash (Total N = 12, Grade 3 + 4): 0 n (%) | TEAE related to study treatment: Rash maculopapular (Total N = 12, Grade 3 + 4): 0 n (%) | TEAE related to study treatment: SVE (supraventricular extrasystoles) (Total N = 12, Grade 3 + 4): 0 n (%) | TEAE related to study treatment: Stomatitis (Total N = 12, Grade 3 + 4): 0 n (%) | TEAE related to study treatment: Thrombocytopenia (Total N = 12, Grade 3 + 4): 4 (33.3) n (%) | TEAE related to study treatment: Anemia (Total N = 12, Grade 4): 1 (8.3) n (%) | TEAE related to study treatment: Any (Total N = 12, Grade 4): 7 (58.3) n (%) | TEAE related to study treatment: Atrial fibrillation (Total N = 12, Grade 4): 0 n (%) | TEAE related to study treatment: Constipation (Total N = 12, Grade 4): 0 n (%) | TEAE related to study treatment: ECG QT prolonged (Total N = 12, Grade 4): 0 n (%) | TEAE related to study treatment: Fatigue (Total N = 12, Grade 4): 0 n (%) | TEAE related to study treatment: Febrile neutropenia (Total N = 12, Grade 4): 1 (8.3) n (%) | TEAE related to study treatment: Headache (Total N = 12, Grade 4): 0 n (%) | TEAE related to study treatment: Hypocalcemia (Total N = 12, Grade 4): 0 n (%) | TEAE related to study treatment: Leukopenia (Total N = 12, Grade 4): 4 (33.3) n (%) | TEAE related to study treatment: Lung infection (Total N = 12, Grade 4): 0 n (%) | TEAE related to study treatment: Lymphocytopenia (Total N = 12, Grade 4): 0 n (%) | TEAE related to study treatment: Nausea (Total N = 12, Grade 4): 0 n (%) | TEAE related to study treatment: Neutropenia (Total N = 12, Grade 4): 6 (50.0) n (%) | TEAE related to study treatment: Pyrexia (Total N = 12, Grade 4): 0 n (%) | TEAE related to study treatment: Rash (Total N = 12, Grade 4): 0 n (%) | TEAE related to study treatment: Rash maculopapular (Total N = 12, Grade 4): 0 n (%) | TEAE related to study treatment: SVE (supraventricular extrasystoles) (Total N = 12, Grade 4): 0 n (%) | TEAE related to study treatment: Stomatitis (Total N = 12, Grade 4): 0 n (%) | TEAE related to study treatment: Thrombocytopenia (Total N = 12, Grade 4): 1 (8.3) n (%) | Frequently-reported TEAE: leukopenia (all 12 patients): 100% | Frequently-reported TEAE: neutropenia (all 12 patients): 91.7% | Frequently-reported TEAE: thrombocytopenia (all 12 patients): 66.7% | Nonhematologic grade 3 or 4 treatment-related TEAE (all 12 patients): no reported nonhematologic grade 3 or 4 treatment‐related TEAE | Treatment-related grade 4 TEAE: anemia (all 12 patients (1 instance)): 8.3% | Treatment-related grade 4 TEAE: febrile neutropenia (all 12 patients (1 instance)): 8.3% | Treatment-related grade 4 TEAE: thrombocytopenia (all 12 patients (1 instance)): 8.3% | Treatment-related grade 4 TEAE: leukopenia (all 12 patients (4 patients)): 33.3% | Treatment-related grade 4 TEAE: neutropenia (all 12 patients (6 patients)): 50.0% | AE that led to treatment interruption (all patients): No patients experienced AE that led to treatment interruption | Clinically significant cardiac toxicities or AE related to QT prolongation (all patients): No clinically significant cardiac toxicities or AE related to QT prolongation were observed | Discontinuation of the study due to an AE (all patients): no patients discontinued the study due to an AE | Patient deaths during the study (all patients): No patient deaths were reported | Patients with at least 1 AE that led to a dose adjustment (all patients (8 patients)): 66.7% | Patients with at least 1 AE that led to dose reduction (all patients (Five patients)): 41.7% | Patients with at least 1 AE that led to a dose delay (all patients (Six patients)): 50.0% | Dose reduction due to febrile neutropenia (all patients, 1 patient in each group): 16.7% | Dose delay due to neutropenia (all patients, 2 patients in each group): 33.3% | Neutrophil count nadir in patients with grade 4 drug-related neutropenia (day of cycle): ~8 days | Duration of grade 4 neutrophil decreases (in most cases, transient): < 5 days | Tolerability (DLT frequency in cycle 1 <33%) (recommended dose of 105 mg/m^2, Japanese patients): confirmed
